Assay outcomes (PubChem)
This is a sample that favours compounds with a hit; in the whole collection about 2.4% have one here.
MPTP inh – mitochondrial permeability transition pore inhibitors, primary screen, biochemical, isolated mouse mitochondria, absorbance; Ca2+ swelling absorbance, 30 min; inhibition, % at 10 µM; actives 1.4% (n = 360,000); AID 602449, 2012;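 active = inhibition of 50% or more, scaled per plate between neutral and stimulator controls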
NR2E3 ag-1 – NR2E3 agonists in two-hybrid cells, primary screen, cell-based, luminescence, CHO-S, Gal4-NCOR/VP16-NR2E3 | Photoreceptor-specific nuclear receptor (Homo sapiens), Q9Y5X4 | actives 0.35% (n = 360,000) | luciferase | inhibition of corepressor binding, % at 3.98 µM;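 active = inhibition above the mean of all tested compounds plus 3 SD, cut at about 70% in these data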;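 also: higher means lower luciferase signal from less NR2E3 corepressor binding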
Target sequence (Q9Y5X4 whole entry, looked up, the tested form may be a part): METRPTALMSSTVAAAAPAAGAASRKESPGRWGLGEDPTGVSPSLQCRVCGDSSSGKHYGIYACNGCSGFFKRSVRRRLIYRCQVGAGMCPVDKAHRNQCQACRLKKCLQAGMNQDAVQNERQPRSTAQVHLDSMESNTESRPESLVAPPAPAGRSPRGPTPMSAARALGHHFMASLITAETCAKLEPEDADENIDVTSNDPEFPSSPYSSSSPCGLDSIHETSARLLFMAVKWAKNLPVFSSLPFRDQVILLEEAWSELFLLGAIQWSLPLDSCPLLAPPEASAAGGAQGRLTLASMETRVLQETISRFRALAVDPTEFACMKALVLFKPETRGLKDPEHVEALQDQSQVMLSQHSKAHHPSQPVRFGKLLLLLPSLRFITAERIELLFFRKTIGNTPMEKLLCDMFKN
aDG glyco act – activators of alpha-DG glycosylation, primary screen, uHTS, Pro5-aDG cells, AlphaScreen; activation, % at 10 µM; alpha-DG glycosylation AlphaScreen (IIH6); 0% Pro5, 100% B10-LARGE cell signal; actives 0.22% (n = 360,000); AID 624168, 2012;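 active = activation of at least 8% versus controls, or a plate z-score of at least 8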;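 also: Pro5 are CHO cells carrying HIG-tagged alpha-DG that lacks glycosylation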
697 NFkB inh – inhibitors of PMA/ionomycin-induced NF-kB reporter, 697 cells, primary screen, B-cell NF-kB inhibitor project, cell-based, luminescence, uHTS; 697 B-cell NF-kB luciferase reporter, 16 h; inhibition, % at 4 µM; actives 0.33% (n = 330,000); AID 435022, 2010; in the data active = inhibition above about 35%
Jurkat NFkB inh – inhibitors of induced NF-kB luciferase reporter, primary screen, TCR NF-kB activation inhibitor project, cell-based, luminescence, uHTS; Jurkat, PMA/ionomycin-induced NF-kB luciferase reporter; inhibition, % at 4 µM; actives 0.53% (n = 330,000); in the data active = inhibition above about 50%
NR2E3 ag-2 – inhibitors of NR2E3-RetCOR corepressor binding, primary screen, NR2E3 agonist project, biochemical, TR-FRET, GST-NR2E3, biotin-RetCOR | Photoreceptor-specific nuclear receptor (Homo sapiens), Q9Y5X4 | inhibition of corepressor binding, % at 4.78 µM | actives 0.12% (n = 320,000) | 1536-well;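 active = percent inhibition above the cutoff of mean plus 3 SD of all tested compounds, set per screening campaign, cut at about 20% in these data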
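Material: NR2E3–RetCOR corepressor complex / Incubation: Compound–protein incubation for 5 h at 4 °C / Dosing: compound at 4.8 µM, single dose / Detection: time-resolved FRET / Benchmarks: high control biotin, low control 0.6% DMSO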
MPTP counter – fluorescence retest of MPTP screen hits in isolated mitochondria, single concentration; shares compounds with MPTP inh; membrane potential, Rhodamine 123 fluorescence; inhibition, % at 10 µM; actives 78% (n = 5,000); AID 624504, 2012; in the data active = inhibition above about 22%
Each line names hits and unclear results; the compound was inactive in the other large screens (follow-up assays come after a bar, where shown).

COc1ccccc1N(CC(=O)NCC1CCCO1)C(=O)CNS(=O)(=O)c1ccc(Cl)cc1 (stereo unspecified)	none
COc1cccc(C(=O)Nc2ccc3c(c2)C(=O)NC3=O)c1	none
O=C(NCc1ccc(Cl)cc1)C1=Cc2cc(Cl)ccc2OC1	MPTP inh 78 | MPTP counter 89
COc1ccc(Nc2nc3nonc3nc2N2CCCCC2)cc1	none
N#C/C(=C(/O)c1cccc(F)c1)c1nc2ccccc2s1	MPTP inh 87 | MPTP counter 86
CCCn1c(N)c(C(=O)NS(=O)(=O)c2ccc(C)cc2)c(=O)n(C)c1=O	none
CCOC(=O)c1csc(NC(=O)Nc2cccc(Cl)c2)n1	MPTP inh 97 | MPTP counter 84
CCOC(=O)c1c(NC(=O)CSc2nnc(-c3ccccc3C)n2C)sc(C(C)=O)c1C	MPTP inh 83.5 | MPTP counter 67.2
Cc1cc2oc3cc(NCCC4CCCN4C)ccc3c(=O)c2cc1C (stereo unspecified)	MPTP inh 93.6 | MPTP counter inactive
CSc1cccc(NC(=S)NN(C)C)c1	none
O=C(NCC(=O)N1CCN(c2ccccn2)CC1)c1ccc(Br)o1	none
COc1ccc(CN(C)S(=O)(=O)c2nnc(NC(=O)c3cccc(OC)c3)s2)cc1	none
O=C(Nc1ccccc1)Nc1ccc(Cl)c([N+](=O)[O-])c1	MPTP inh 101 | MPTP counter 99
CCOC(=O)C1=CCN(S(=O)(=O)c2ccc(Br)cc2)C1c1ccc(C)cc1 (stereo unspecified)	none (no result: 697 NFkB inh, Jurkat NFkB inh, NR2E3 ag-2)
CCOC(=O)Nc1ccc2c(c1)N(C(=O)N(CC)CC)c1ccccc1CC2	none
COc1ccc(S(=O)(=O)Oc2ccc3ccccc3c2)cc1	none
CCN1CCc2c(sc(NC(=O)Nc3ccc(Cl)c(Cl)c3)c2C(N)=O)C1	MPTP inh 55 (no result: 697 NFkB inh, Jurkat NFkB inh) | MPTP counter 51
CC(OC(=O)c1cnc(Cl)c(Cl)c1)C(=O)NCc1ccccc1 (stereo unspecified)	none
COCCNc1nc(NCC2CCCCC2)c2sc(-c3ccccc3)cc2n1	MPTP inh 70 (no result: 697 NFkB inh, Jurkat NFkB inh, NR2E3 ag-2) | MPTP counter 93
CCOc1ccc(N/N=C(/C#N)C(N)=O)cc1	none
Cc1nnc(NC(=O)CSc2nc3c(c(=O)n2C)SC(C)C3)s1 (stereo unspecified)	none
CCCn1nc([N+](=O)[O-])c(C(C#N)c2nc3ccccc3o2)c(Cl)c1=O (stereo unspecified)	MPTP inh 100.9 | MPTP counter 49.6
O=C(Nc1cccc([N+](=O)[O-])c1)Nc1cccc([N+](=O)[O-])c1	MPTP inh 91.1 | MPTP counter 78.5
CN(C)S(=O)(=O)Oc1cccc(C(=O)Nc2ccc(Cl)c(Cl)c2)c1	MPTP inh 96.1 | MPTP counter 90.7
CC(C)(C)c1ccc(OCc2ccc(C(=O)NCc3cccnc3)o2)cc1	MPTP inh 85.2 | MPTP counter 68.1
O=[N+]([O-])c1c(O)c(Cl)cc(Cl)c1Cl (tested in a mixture with another compound)	MPTP inh 78 (no result: 697 NFkB inh, Jurkat NFkB inh, NR2E3 ag-2) | MPTP counter 86
CCCCS(=O)(=O)N1CCCC(C(=O)NCC2CCCO2)C1 (stereo unspecified)	none
CN(NC(=O)Nc1ccccc1)c1cnn(C)c(=O)c1Cl	none
O=C(Nc1cccc([N+](=O)[O-])c1)ONC1=NCCCCC1	MPTP inh 67.8 | MPTP counter 76.9
O=C(Nc1ccccc1)Nc1ccc(F)c([N+](=O)[O-])c1	MPTP inh 94 | MPTP counter 99
